Experimental data taken from ChEMBL document CHEMBL1275584, “Genetically engineered lipopeptide antibiotics related to A54145 and daptomycin with improved properties” (Antimicrob Agents Chemother, 2010).
In brackets after ≈: the same amount, converted by molar mass.

How the values were obtained:
Format in all cases: functional
Staphylococcus aureus [1] = test: Ratio of MIC for Staphylococcus aureus 42 in presence of 1% bovine pulmonary surfactant to MIC for Staphylococcus aureus 42 in absence of 1% bovine pulmonary surfactant
Procedure, shortened: (§1)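 Broth MIC in Mueller-Hinton broth with 50 mg/liter CaCl2, run with or without 1% bovine pulmonary surfactant, following CLSI methods. Colonies came from frozen stocks streaked on sheep-blood tryptic soy agar (37°C, ~24 h). Incubation was at 37°C with rotation at 200 rpm. The ratio is MIC with surfactant divided by MIC without.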

Staphylococcus aureus [2] = test: Antibacterial activity against Staphylococcus aureus 42 in absence of 1% bovine pulmonary surfactant by CLSI method; conditions: Staphylococcus aureus, 42, Pulmonary surfactant; procedure, shortened: as §1
Staphylococcus aureus [3] = test: Antibacterial activity against Staphylococcus aureus 42 in presence of 1% bovine pulmonary surfactant by CLSI method; conditions: Staphylococcus aureus, 42, Pulmonary surfactant; procedure, shortened: as §1

CC(C)CCCCCCCC(=O)N[C@@H](Cc1c[nH]c2ccccc12)C(=O)N[C@H](CC(N)=O)C(=O)N[C@@H](CC(=O)O)C(=O)N[C@@H]1C(=O)NCC(=O)N[C@@H](CCCN)C(=O)N[C@@H](CC(=O)O)C(=O)N[C@H](C)C(=O)N[C@@H](CC(=O)O)C(=O)NCC(=O)N[C@H](C)C(=O)N[C@@H]([C@H](C)CC(=O)O)C(=O)N[C@@H](CC(=O)c2ccccc2N)C(=O)O[C@H]1C
Ratio (Staphylococcus aureus [1]): 16
MIC (Staphylococcus aureus [2]): 1 µg/mL (≈ 0.618 µM)
MIC (Staphylococcus aureus [3]): 16 µg/mL

CC(C)CCCCCCCC(=O)N[C@@H](Cc1c[nH]c2ccccc12)C(=O)N[C@H](CC(N)=O)C(=O)N[C@@H](CC(=O)O)C(=O)N[C@@H]1C(=O)NCC(=O)N[C@@H](CCCN)C(=O)N[C@@H](CC(=O)O)C(=O)N[C@H](C)C(=O)N[C@@H](CC(=O)O)C(=O)NCC(=O)N[C@H](CO)C(=O)N[C@@H]([C@H](C)CC(=O)O)C(=O)N[C@@H](CC(=O)c2ccccc2N)C(=O)O[C@H]1C
Ratio (Staphylococcus aureus [1]): 128
MIC (Staphylococcus aureus [2]): 0.5 µg/mL (≈ 0.306 µM)
MIC (Staphylococcus aureus [3]): 64 µg/mL

CC(C)CCCCCCCC(=O)N[C@@H](Cc1c[nH]c2ccccc12)C(=O)N[C@H](CC(N)=O)C(=O)N[C@@H](CC(=O)O)C(=O)N[C@@H]1C(=O)NCC(=O)N[C@@H](CCCN)C(=O)N[C@@H](CC(=O)O)C(=O)N[C@H](C)C(=O)N[C@@H](CC(=O)O)C(=O)NCC(=O)N[C@H](CO)C(=O)N[C@@H]([C@H](C)CC(=O)O)C(=O)N[C@@H](Cc2c[nH]c3ccccc23)C(=O)O[C@H]1C
Ratio (Staphylococcus aureus [1]): 32
MIC (Staphylococcus aureus [2]): 1 µg/mL (≈ 0.613 µM)
MIC (Staphylococcus aureus [3]): 32 µg/mL

CC[C@H](C)[C@@H]1NC(=O)[C@H]([C@H](C)CC(=O)O)NC(=O)[C@@H](CO)NC(=O)CNC(=O)[C@H](CC(=O)O)NC(=O)[C@@H](C)NC(=O)[C@H](CC(=O)O)NC(=O)[C@H](CCCN)NC(=O)CNC(=O)[C@@H](NC(=O)[C@H](CC(=O)O)NC(=O)[C@@H](CC(N)=O)NC(=O)[C@H](Cc2c[nH]c3ccccc23)NC(=O)CCCCCCCC(C)C)[C@H](C)OC1=O
Ratio (Staphylococcus aureus [1]): 4
MIC (Staphylococcus aureus [2]): 2 µg/mL (≈ 1.28 µM)
MIC (Staphylococcus aureus [3]): 8 µg/mL

CC(C)CCCCCCCC(=O)N[C@@H](Cc1c[nH]c2ccccc12)C(=O)N[C@H](CC(N)=O)C(=O)N[C@@H](CC(=O)O)C(=O)N[C@@H]1C(=O)NCC(=O)N[C@@H](CCCN)C(=O)N[C@@H](CC(=O)O)C(=O)N[C@H](C)C(=O)N[C@@H](CC(=O)O)C(=O)NCC(=O)N[C@H](CO)C(=O)N[C@@H]([C@H](C)CC(=O)O)C(=O)N[C@@H](C(C)C)C(=O)O[C@H]1C
Ratio (Staphylococcus aureus [1]): 2
MIC (Staphylococcus aureus [2]): 4 µg/mL (≈ 2.59 µM)
MIC (Staphylococcus aureus [3]): 8 µg/mL

CC(C)CCCCCCCC(=O)N[C@@H](Cc1c[nH]c2ccccc12)C(=O)N[C@H](CC(N)=O)C(=O)N[C@@H](CC(=O)O)C(=O)N[C@@H]1C(=O)NCC(=O)N[C@@H](CCCN)C(=O)N[C@@H](CC(=O)O)C(=O)N[C@H](C)C(=O)N[C@@H](CC(=O)O)C(=O)NCC(=O)N[C@H](CO)C(=O)N[C@@H](CCC(=O)O)C(=O)N[C@@H](CC(=O)c2ccccc2N)C(=O)O[C@H]1C
Ratio (Staphylococcus aureus [1]): 2
MIC (Staphylococcus aureus [2]): 8 µg/mL (≈ 4.94 µM)
MIC (Staphylococcus aureus [3]): 16 µg/mL

CC(C)CCCCCCCC(=O)N[C@@H](Cc1c[nH]c2ccccc12)C(=O)N[C@H](CC(N)=O)C(=O)N[C@@H](CC(=O)O)C(=O)N[C@@H]1C(=O)NCC(=O)N[C@@H](CCCN)C(=O)N[C@@H](CC(=O)O)C(=O)N[C@H](C)C(=O)N[C@@H](CC(=O)O)C(=O)NCC(=O)N[C@H](CC(N)=O)C(=O)N[C@@H]([C@H](C)CC(=O)O)C(=O)N[C@@H](CC(=O)c2ccccc2N)C(=O)O[C@H]1C
Ratio (Staphylococcus aureus [1]): 16
MIC (Staphylococcus aureus [2]): 1 µg/mL (≈ 0.602 µM)
MIC (Staphylococcus aureus [3]): 16 µg/mL

CC(C)CCCCCCCC(=O)N[C@@H](Cc1c[nH]c2ccccc12)C(=O)N[C@H](CC(N)=O)C(=O)N[C@@H](CC(=O)O)C(=O)N[C@@H]1C(=O)NCC(=O)N[C@@H](CCCN)C(=O)N[C@@H](CC(=O)O)C(=O)N[C@H](CCCCN)C(=O)N[C@@H](CC(=O)O)C(=O)NCC(=O)N[C@H](CC(N)=O)C(=O)N[C@@H]([C@H](C)CC(=O)O)C(=O)N[C@@H](CC(=O)c2ccccc2N)C(=O)O[C@H]1C
Ratio (Staphylococcus aureus [1]): 32
MIC (Staphylococcus aureus [2]): 1 µg/mL (≈ 0.582 µM)
MIC (Staphylococcus aureus [3]): 32 µg/mL

CC[C@H](C)[C@@H]1NC(=O)[C@H]([C@H](C)CC(=O)O)NC(=O)[C@@H](CO)NC(=O)CNC(=O)[C@H]([C@H](OC)C(=O)O)NC(=O)[C@@H](CCCCN)NC(=O)[C@H](CC(=O)O)NC(=O)[C@H](C)NC(=O)CN(C)C(=O)[C@@H](NC(=O)[C@@H](NC(=O)[C@@H](CCC(=O)O)NC(=O)[C@H](Cc2c[nH]c3ccccc23)NC(=O)CCCCCCCC(C)C)[C@H](O)C(N)=O)[C@H](C)OC1=O
Ratio (Staphylococcus aureus [1]): 8
MIC (Staphylococcus aureus [2]): 2 µg/mL (≈ 1.22 µM)
MIC (Staphylococcus aureus [3]): 16 µg/mL

CC[C@H](C)[C@@H]1NC(=O)[C@H]([C@H](C)CC(=O)O)NC(=O)[C@@H](CC(N)=O)NC(=O)CNC(=O)[C@H]([C@H](OC)C(=O)O)NC(=O)[C@@H](C)NC(=O)[C@H](CC(=O)O)NC(=O)[C@H](C)NC(=O)CN(C)C(=O)[C@@H](NC(=O)[C@@H](NC(=O)[C@@H](CCC(=O)O)NC(=O)[C@H](Cc2c[nH]c3ccccc23)NC(=O)CCCCCCCC(C)C)[C@H](O)C(N)=O)[C@H](C)OC1=O
Ratio (Staphylococcus aureus [1]): 32
MIC (Staphylococcus aureus [2]): 1 µg/mL (≈ 0.619 µM)
MIC (Staphylococcus aureus [3]): 32 µg/mL

CC[C@H](C)[C@@H]1NC(=O)[C@H]([C@H](C)CC(=O)O)NC(=O)[C@@H](CC(N)=O)NC(=O)CNC(=O)[C@H]([C@H](OC)C(=O)O)NC(=O)[C@@H](CC(N)=O)NC(=O)[C@H](CC(=O)O)NC(=O)[C@H](C)NC(=O)CN(C)C(=O)[C@@H](NC(=O)[C@@H](NC(=O)[C@@H](CCC(=O)O)NC(=O)[C@H](Cc2c[nH]c3ccccc23)NC(=O)CCCCCCCC(C)C)[C@H](O)C(N)=O)[C@H](C)OC1=O
Ratio (Staphylococcus aureus [1]): 8
MIC (Staphylococcus aureus [2]): 8 µg/mL (≈ 4.82 µM)
MIC (Staphylococcus aureus [3]): 64 µg/mL

CC[C@H](C)[C@@H]1NC(=O)[C@H]([C@H](C)CC(=O)O)NC(=O)[C@@H](CC(N)=O)NC(=O)CNC(=O)[C@H]([C@H](OC)C(=O)O)NC(=O)[C@@H](CCCCN)NC(=O)[C@H](CC(=O)O)NC(=O)[C@H](C)NC(=O)CN(C)C(=O)[C@@H](NC(=O)[C@H](CC(N)=O)NC(=O)[C@@H](CCC(=O)O)NC(=O)[C@H](Cc2c[nH]c3ccccc23)NC(=O)CCCCCCCC(C)C)[C@H](C)OC1=O
Ratio (Staphylococcus aureus [1]): 8
MIC (Staphylococcus aureus [2]): 2 µg/mL (≈ 1.21 µM)
MIC (Staphylococcus aureus [3]): 16 µg/mL

CC[C@H](C)[C@@H]1NC(=O)[C@H](CCC(=O)O)NC(=O)[C@@H](CO)NC(=O)CNC(=O)[C@H]([C@H](OC)C(=O)O)NC(=O)[C@@H](CCCCN)NC(=O)[C@H](CC(=O)O)NC(=O)[C@H](C)NC(=O)CN(C)C(=O)[C@@H](NC(=O)[C@@H](NC(=O)[C@@H](CCC(=O)O)NC(=O)[C@H](Cc2c[nH]c3ccccc23)NC(=O)CCCCCCCC(C)C)[C@H](O)C(N)=O)[C@H](C)OC1=O
Ratio (Staphylococcus aureus [1]): 2
MIC (Staphylococcus aureus [2]): 64 µg/mL (≈ 39.2 µM)
MIC (Staphylococcus aureus [3]): 128 µg/mL

CC[C@H](C)[C@@H]1NC(=O)[C@H](CCC(=O)O)NC(=O)[C@@H](CC(N)=O)NC(=O)CNC(=O)[C@H]([C@H](OC)C(=O)O)NC(=O)[C@@H](CO)NC(=O)[C@H](CC(=O)O)NC(=O)[C@H](C)NC(=O)CN(C)C(=O)[C@@H](NC(=O)[C@@H](NC(=O)[C@@H](CCC(=O)O)NC(=O)[C@H](Cc2c[nH]c3ccccc23)NC(=O)CCCCCCCC(C)C)[C@H](O)C(N)=O)[C@H](C)OC1=O
Ratio (Staphylococcus aureus [1]): 1
MIC (Staphylococcus aureus [2]): 8 µg/mL (≈ 4.95 µM)
MIC (Staphylococcus aureus [3]): 8 µg/mL

CC[C@H](C)[C@@H]1NC(=O)[C@H](CCC(=O)O)NC(=O)[C@@H](CC(N)=O)NC(=O)CNC(=O)[C@H]([C@H](OC)C(=O)O)NC(=O)[C@@H](CC(N)=O)NC(=O)[C@H](CC(=O)O)NC(=O)[C@H](C)NC(=O)CN(C)C(=O)[C@@H](NC(=O)[C@@H](NC(=O)[C@@H](CCC(=O)O)NC(=O)[C@H](Cc2c[nH]c3ccccc23)NC(=O)CCCCCCCC(C)C)[C@H](O)C(N)=O)[C@H](C)OC1=O
Ratio (Staphylococcus aureus [1]): 1
MIC (Staphylococcus aureus [2]): 16 µg/mL (≈ 9.73 µM)
MIC (Staphylococcus aureus [3]): 16 µg/mL

CC[C@H](C)[C@@H]1NC(=O)[C@H](CCC(=O)O)NC(=O)[C@@H](C)NC(=O)CNC(=O)[C@H]([C@H](OC)C(=O)O)NC(=O)[C@@H](CCCCN)NC(=O)[C@H](CC(=O)O)NC(=O)[C@H](C)NC(=O)CN(C)C(=O)[C@@H](NC(=O)[C@@H](NC(=O)[C@@H](CCC(=O)O)NC(=O)[C@H](Cc2c[nH]c3ccccc23)NC(=O)CCCCCCCC(C)C)[C@H](O)C(N)=O)[C@H](C)OC1=O
Ratio (Staphylococcus aureus [1]): 2
MIC (Staphylococcus aureus [2]): 8 µg/mL (≈ 4.95 µM)
MIC (Staphylococcus aureus [3]): 16 µg/mL

CC[C@H](C)[C@@H]1NC(=O)[C@H](CCC(=O)O)NC(=O)[C@@H](CC(N)=O)NC(=O)CNC(=O)[C@H]([C@H](OC)C(=O)O)NC(=O)[C@@H](C)NC(=O)[C@H](CC(=O)O)NC(=O)[C@H](C)NC(=O)CN(C)C(=O)[C@@H](NC(=O)[C@@H](NC(=O)[C@@H](CCC(=O)O)NC(=O)[C@H](Cc2c[nH]c3ccccc23)NC(=O)CCCCCCCC(C)C)[C@H](O)C(N)=O)[C@H](C)OC1=O
Ratio (Staphylococcus aureus [1]): 2
MIC (Staphylococcus aureus [2]): 4 µg/mL (≈ 2.5 µM)
MIC (Staphylococcus aureus [3]): 8 µg/mL
